Tests used:
Glucocorticoid receptor [1] = biological target: T1, Glucocorticoid receptor (Homo sapiens, UniProt P04150); assay: Transcriptional repression in HepG2 cells expressing human glucocorticoid receptor; format: functional, cell-based
T1 sequence (P04150 whole entry): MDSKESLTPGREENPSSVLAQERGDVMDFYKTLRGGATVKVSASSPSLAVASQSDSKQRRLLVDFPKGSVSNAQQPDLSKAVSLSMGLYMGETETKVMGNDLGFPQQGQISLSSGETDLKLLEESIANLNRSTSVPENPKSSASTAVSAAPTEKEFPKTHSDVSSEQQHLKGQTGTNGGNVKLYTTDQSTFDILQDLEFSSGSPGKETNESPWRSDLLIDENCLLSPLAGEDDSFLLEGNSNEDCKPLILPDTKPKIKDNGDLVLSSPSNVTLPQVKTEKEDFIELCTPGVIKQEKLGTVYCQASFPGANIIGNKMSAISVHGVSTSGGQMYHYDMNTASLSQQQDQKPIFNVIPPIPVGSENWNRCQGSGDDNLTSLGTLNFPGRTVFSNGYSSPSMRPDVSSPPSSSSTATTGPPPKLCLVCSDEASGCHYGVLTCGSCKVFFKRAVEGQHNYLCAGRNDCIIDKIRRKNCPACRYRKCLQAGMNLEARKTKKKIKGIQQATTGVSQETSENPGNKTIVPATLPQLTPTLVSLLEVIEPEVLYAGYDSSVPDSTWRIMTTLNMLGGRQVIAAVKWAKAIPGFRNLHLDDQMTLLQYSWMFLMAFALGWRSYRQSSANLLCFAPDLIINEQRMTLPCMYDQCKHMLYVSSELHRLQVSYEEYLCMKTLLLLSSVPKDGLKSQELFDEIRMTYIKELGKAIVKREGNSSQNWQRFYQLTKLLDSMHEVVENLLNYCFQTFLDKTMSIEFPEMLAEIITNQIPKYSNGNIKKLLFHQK

Androgen receptor = biological target: T2, Androgen receptor (Homo sapiens, UniProt P10275); assay: Binding affinity towards testosterone receptor
T2 sequence (P10275 whole entry): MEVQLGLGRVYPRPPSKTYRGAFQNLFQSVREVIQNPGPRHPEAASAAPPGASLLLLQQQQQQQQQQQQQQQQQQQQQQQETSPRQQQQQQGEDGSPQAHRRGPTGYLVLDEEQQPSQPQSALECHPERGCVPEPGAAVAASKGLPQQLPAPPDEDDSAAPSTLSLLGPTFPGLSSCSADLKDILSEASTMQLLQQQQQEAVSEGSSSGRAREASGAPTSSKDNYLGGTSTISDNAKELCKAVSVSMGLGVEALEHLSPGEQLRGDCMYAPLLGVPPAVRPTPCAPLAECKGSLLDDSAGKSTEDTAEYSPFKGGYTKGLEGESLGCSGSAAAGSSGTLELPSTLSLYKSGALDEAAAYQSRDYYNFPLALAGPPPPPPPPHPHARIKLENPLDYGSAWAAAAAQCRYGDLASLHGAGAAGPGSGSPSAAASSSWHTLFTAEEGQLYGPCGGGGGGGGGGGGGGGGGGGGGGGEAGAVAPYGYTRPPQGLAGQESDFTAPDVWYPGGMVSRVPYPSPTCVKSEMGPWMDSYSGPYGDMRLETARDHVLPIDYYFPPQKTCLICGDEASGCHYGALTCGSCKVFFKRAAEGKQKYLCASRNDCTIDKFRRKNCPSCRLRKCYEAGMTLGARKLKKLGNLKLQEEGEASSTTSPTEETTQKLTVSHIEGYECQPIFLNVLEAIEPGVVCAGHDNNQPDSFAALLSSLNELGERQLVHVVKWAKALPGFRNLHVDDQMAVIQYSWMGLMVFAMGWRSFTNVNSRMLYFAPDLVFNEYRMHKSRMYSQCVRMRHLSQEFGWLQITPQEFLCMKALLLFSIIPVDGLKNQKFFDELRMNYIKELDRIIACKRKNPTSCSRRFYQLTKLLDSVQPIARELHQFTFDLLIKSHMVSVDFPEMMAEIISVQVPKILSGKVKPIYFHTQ

[2] = Binding affinity towards aldosterone receptor (Mineralocorticoid receptor); design: species or system Homo sapiens
How it was run: (§1)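 Competition radioligand binding; tracers [3H]aldosterone (MR) and [3H]estradiol (ER). Bound ligand collected on hydroxyapatite, washed with ice-cold buffer, counted by scintillation. IC50 obtained from Hill analysis of binding curves, Ki from Cheng-Prusoff. Mean of two experiments in triplicate, single triplicate run, or ≥3 experiments in triplicate.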

Progesterone receptor = biological target: T3, Progesterone receptor (Homo sapiens, UniProt P06401); assay: Displacement of [3H]progesterone from human Progesterone receptor A
T3 sequence (P06401 whole entry): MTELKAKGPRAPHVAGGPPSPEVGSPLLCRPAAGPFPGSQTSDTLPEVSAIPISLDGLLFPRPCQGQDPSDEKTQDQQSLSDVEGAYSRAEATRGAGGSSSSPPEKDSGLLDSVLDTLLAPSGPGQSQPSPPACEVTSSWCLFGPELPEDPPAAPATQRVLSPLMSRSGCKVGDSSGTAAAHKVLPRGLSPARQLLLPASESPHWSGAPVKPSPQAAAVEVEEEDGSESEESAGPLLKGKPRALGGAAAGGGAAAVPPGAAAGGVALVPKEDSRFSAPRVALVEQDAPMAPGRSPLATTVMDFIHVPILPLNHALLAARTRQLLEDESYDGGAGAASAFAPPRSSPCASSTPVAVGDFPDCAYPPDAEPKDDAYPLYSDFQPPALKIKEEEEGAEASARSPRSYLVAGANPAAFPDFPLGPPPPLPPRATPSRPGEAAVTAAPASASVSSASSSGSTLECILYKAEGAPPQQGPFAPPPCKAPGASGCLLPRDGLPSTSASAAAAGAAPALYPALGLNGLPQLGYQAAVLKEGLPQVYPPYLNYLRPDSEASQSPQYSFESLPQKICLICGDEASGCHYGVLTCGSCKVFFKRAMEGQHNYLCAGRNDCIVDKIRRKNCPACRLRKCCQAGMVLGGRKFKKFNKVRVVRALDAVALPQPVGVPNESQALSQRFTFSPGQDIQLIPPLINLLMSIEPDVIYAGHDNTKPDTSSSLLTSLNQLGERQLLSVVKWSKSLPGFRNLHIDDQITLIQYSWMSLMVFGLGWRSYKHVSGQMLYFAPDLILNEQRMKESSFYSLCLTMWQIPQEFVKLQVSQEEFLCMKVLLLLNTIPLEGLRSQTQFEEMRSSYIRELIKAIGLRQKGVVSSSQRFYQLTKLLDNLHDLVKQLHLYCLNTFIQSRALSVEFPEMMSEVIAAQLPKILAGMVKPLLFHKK

[3] = biological target: T4, Glucocorticoid receptor (Homo sapiens) (UniProt P04150); assay: Transcriptional activation in CV-1 cells expressing human glucocorticoid receptor compared to Dexamethasone; format: functional, cell-based
T4 sequence (whole entry): T1 sequence (P04150 whole entry)
How it was run: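 GRE activation co-transfection in CV-1 cells: hGR receptor plasmid plus a luciferase reporter driven by part of the MMTV promoter (four GRE sites, no known AP-1 or NFκB affinity). Full seven-point, half-log concentration-response curves run in triplicate. EC50 is the concentration at half-maximal response; efficacy is given as % of the dexamethasone maximal response.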

Glucocorticoid receptor [4] = biological target: T1, Glucocorticoid receptor; assay: Binding affinity towards human glucocorticoid receptor (GR) was determined using [3H]dexamethasone as radioligand in […] cells; format: cell-based
Glucocorticoid receptor [5] = biological target: T1, Glucocorticoid receptor; assay: Transcriptional activation in CV-1 cells expressing human glucocorticoid receptor; format: functional, cell-based
How it was run: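 Cotransfection of an hGR receptor plasmid with a luciferase reporter driven by the MMTV promoter (four GREs) in CV-1 cells. Seven-point half-log concentration-response curves. EC50 taken as half-maximal response. Efficacy expressed as % of the dexamethasone maximum. Mean of two experiments in triplicate, single triplicate run, or ≥3 experiments in triplicate.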

[6] = Binding affinity towards estradiol receptor (Estrogen receptor); design: species or system Homo sapiens; how it was run: as §1
Rattus norvegicus = assay: Reduction in carrageenan induced paw edema in rat after oral dose; format: functional
How it was run: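 Sprague-Dawley rats dosed orally, then given carrageenan into the hind paw. Edema read at 3 h as the increase in paw volume. ED50 dose calculated from dose-dependent inhibition of edema.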

SMILES | EC50 (Glucocorticoid receptor [1]) [nM] | Ki (Androgen receptor) [nM] | Ki [2] [nM] | Ki (Progesterone receptor) [nM] | Efficacy [3] [%] | Ki (Glucocorticoid receptor [4]) [nM] | EC50 (Glucocorticoid receptor [5]) [nM] | Ki [6] [nM] | ED50 (Rattus norvegicus) [mg/kg]
C=CCOc1ccc2c(c1OC)-c1ccc3c(c1C(CC=C)O2)C(C)=CC(C)(C)N3 (stereo unspecified) | 140 | – | – | – | – | – | – | – | –
C=CCC1Oc2cccc(NC)c2-c2ccc3c(c21)C(C)=CC(C)(C)N3 (stereo unspecified) | 19 | 2590 | 251 | 2920 | 60 | 7 | 32 | > 1000 | –
C[C@]12C=CC(=O)C=C1CCC1[C@@H]2[C@@H](O)C[C@@]2(C)[C@H]1CC[C@]2(O)C(=O)CO (single isomer, unassigned) [PREDNISOLONE] | – | – | 37 | – | – | – | – | > 1000 | –
C=CCC1Oc2cccc(CO)c2-c2ccc3c(c21)C(C)=CC(C)(C)N3 (stereo unspecified) | 19 | 1320 | 292 | – | 69 | 2.3 | 61 | > 1000 | –
C=CCC1Oc2ccc(OC)c(OC)c2-c2ccc3c(c21)C(C)=CC(C)(C)N3 (stereo unspecified) | 120 | – | – | – | – | – | – | – | –
C=CCC1Oc2cccc(Cl)c2-c2ccc3c(c21)C(C)=CC(C)(C)N3 (stereo unspecified) | 45 | – | – | – | – | – | – | – | –
C=CCC1Oc2cccc(SC)c2-c2ccc3c(c21)C(C)=CC(C)(C)N3 (stereo unspecified) | 18 | 2460 | 93.8 | – | 60 | – | 123 | > 1000 | –
C=CCC1Oc2cccc(O)c2-c2ccc3c(c21)C(C)=CC(C)(C)N3 (stereo unspecified) | 250 | 2060 | 1370 | – | 29 | 27.6 | 550 | > 1000 | –
C=CCC1Oc2c(Br)ccc(OC)c2-c2ccc3c(c21)C(C)=CC(C)(C)N3 (stereo unspecified) | 59 | – | – | > 5000 | – | – | – | – | –
C=CCC1Oc2c(C=C)ccc(OC)c2-c2ccc3c(c21)C(C)=CC(C)(C)N3 (stereo unspecified) | 156 | – | – | 450 | – | 34 | – | – | –
C=CCC1Oc2cccc(OC(F)F)c2-c2ccc3c(c21)C(C)=CC(C)(C)N3 (stereo unspecified) | 18 | 96.3 | 35.8 | 349 | 70 | 2.2 | 35 | > 1000 | 21
C=CCC1Oc2ccccc2-c2ccc3c(c21)C(C)=CC(C)(C)N3 (stereo unspecified) | 350 | > 5000 | > 5000 | – | 2 | 33.8 | > 300 | > 1000 | –
C=CCC1Oc2ccc(O)c(Cl)c2-c2ccc3c(c21)C(C)=CC(C)(C)N3 (stereo unspecified) | 5 | – | – | – | – | – | – | – | 15
C#CCOc1cccc2c1-c1ccc3c(c1C(CC=C)O2)C(C)=CC(C)(C)N3 (stereo unspecified) | 270 | – | – | – | 9 | 4.2 | > 300 | – | –
C=CCC1Oc2ccc(CO)c(OC)c2-c2ccc3c(c21)C(C)=CC(C)(C)N3 (stereo unspecified) | 53 | – | – | 100 | – | 6.6 | – | – | –

More lines, main results first:

EC50 (Glucocorticoid receptor [1]) [nM] | Ki (Androgen receptor) [nM] | Ki [2] [nM] | Ki (Progesterone receptor) [nM] | Efficacy [3] [%] | Ki (Glucocorticoid receptor [4]) [nM] | EC50 (Glucocorticoid receptor [5]) [nM] | Ki [6] [nM] | SMILES | ED50 (Rattus norvegicus) [mg/kg]
– | – | – | 22 | – | – | – | – | C=CCC1Oc2c(Br)cc(O)c(Cl)c2-c2ccc3c(c21)C(C)=CC(C)(C)N3 (stereo unspecified) | –
59 | 650 | 350 | 2400 | 92 | 6.9 | 130 | > 1000 | C#Cc1cccc2c1-c1ccc3c(c1C(CC=C)O2)C(C)=CC(C)(C)N3 (stereo unspecified) | –
14 | – | – | 150 | – | – | – | – | C=CCC1Oc2ccc(O)c(OC)c2-c2ccc3c(c21)C(C)=CC(C)(C)N3 (stereo unspecified) | 16
– | 1230 | 46 | – | 68 | – | – | > 1000 | C=CCC1Oc2cccc(OC)c2-c2ccc3c(c21)C(C)=CC(C)(C)N3 (stereo unspecified) [AL-43] | 15
130 | – | – | 3080 | – | 51 | – | – | C=CCC1Oc2ccc(OCC#N)c(OC)c2-c2ccc3c(c21)C(C)=CC(C)(C)N3 (stereo unspecified) | –
12 | 239 | 57 | 435 | 50 | 4.4 | 17 | > 1000 | C=CCC1Oc2cccc(C=C)c2-c2ccc3c(c21)C(C)=CC(C)(C)N3 (stereo unspecified) | –
160 | – | – | – | – | – | – | – | C#CCOc1ccc2c(c1OC)-c1ccc3c(c1C(CC=C)O2)C(C)=CC(C)(C)N3 (stereo unspecified) | –
82 | – | – | 34 | – | – | – | – | C=CCC1Oc2ccc(Br)c(OC)c2-c2ccc3c(c21)C(C)=CC(C)(C)N3 (stereo unspecified) | –
81 | – | – | > 5000 | – | – | – | – | C=CCC1Oc2c(C)ccc(OC)c2-c2ccc3c(c21)C(C)=CC(C)(C)N3 (stereo unspecified) | –
60 | > 5000 | > 5000 | – | 87 | – | 195 | > 1000 | C=CCC1Oc2cccc(C#N)c2-c2ccc3c(c21)C(C)=CC(C)(C)N3 (stereo unspecified) | –
100 | – | – | – | – | – | – | – | C=CCC1Oc2ccc(C(=O)OC)c(OC)c2-c2ccc3c(c21)C(C)=CC(C)(C)N3 (stereo unspecified) | –
94 | – | – | 29 | – | 5.42 | – | – | C=CCC1Oc2ccc(Cl)c(OC)c2-c2ccc3c(c21)C(C)=CC(C)(C)N3 (stereo unspecified) | –

— ChEMBL document CHEMBL1144889 (J Med Chem, 2003)
